This is an account of results in ChEMBL document CHEMBL3286365, “Neoflavonoids as potential osteogenic agents from Dalbergia sissoo heartwood” (Bioorg Med Chem Lett, 2014).

A word on the EC50: it is the concentration at which the effect is half-maximal.

Calls of active or inactive are those of the source. The calls are words filed in the database; no cut-off is given here.

Format in all cases: functional, cell-based
Assay [1] concerns Calvarial osteoblast. The assay can be described thus: Increase in BMP-2 gene expression in rat calvarial osteoblast cells by qPCR analysis. A general note: Real-time PCR tracks product formation cycle by cycle.
Assay [2] concerns Calvarial osteoblast. The assay can be described thus: Increase in collagen 1 gene expression in rat calvarial osteoblast cells by qPCR analysis.
The test system of assay [3] is Calvarial osteoblast. The assay can be described thus: Osteogenic activity in rat calvarial osteoblast cells assessed as induction of cell differentiation by measuring alkaline phosphatase activity using pNPP as substrate by calorimetric analysis. As to conditions: for EC50: Rattus norvegicus, Calvarial osteoblast. The method, boiled down: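 Primary rat calvarial osteoblasts, trypsinized at about 80% confluence, seeded at 2×10³ cells/well. Treated with compound (100µM, 1µM, 10nM, 100pM, 1pM) or vehicle for 48 h in α-MEM with 10% FBS, 10mM β-glycerophosphate, 50µg/ml ascorbic acid and 1% penicillin/streptomycin. Total ALP measured with p-nitrophenylphosphate substrate, absorbance at 405 nm. Mean±S.D. of three independent experiments.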

Assay [4] concerns Calvarial osteoblast. The assay can be described thus: Increase in RunX2 gene expression in rat calvarial osteoblast cells by qPCR analysis.
The subject of assay [5] is Calvarial osteoblast. As to the kind of experiment: Increase in osteocalcin gene expression in rat calvarial osteoblast cells by qPCR analysis.
Assay [6] relates to Calvarial osteoblast. The assay can be described thus: Osteogenic activity in rat calvarial osteoblast cells assessed as induction of mineralization by Alizarin red-S staining. The procedure, abridged: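 Calvarial osteoblasts trypsinized at 80% confluence and plated at 2.5×10⁴ cells/well. Treated with compound in differentiation medium (ascorbic acid 50µg/ml, β-glycerophosphate 10mM), with medium changed every alternate day for up to 21 days. Fixed in 4% paraformaldehyde for 15 min, stained 30 min with 40mM Alizarin Red-S (pH 4.5). Dye extracted with 10% acetic acid, heated at 85°C, neutralized with ammonium hydroxide, OD read at 405 nm.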

With `COC1=CC(=O)c2cc(-c3ccccc3)c3cc(O)c(OC)cc3c2C1=O` [LATINONE], the outcome in assay [1], in assay [2], in assay [4] and in assay [5] was Active. The “concentration of maximal effect” value in assay [3] was 1 µM.

As to `COc1cc2oc(=O)cc(-c3ccccc3)c2cc1O` [DALBERGIN], the result in assay [1], in assay [2], in assay [4] and in assay [5] was Active. Also, the “concentration of maximal effect” value in assay [3] was found to be 1e-06 µM. The EC50 in assay [3] is 1.01 nM.

Consider `C=CC(c1ccccc1)c1cc(O)c(OC)cc1OC` (stereo unspecified) [DALBERGIPHENOL], for which the result in assay [1], in assay [2], in assay [4], in assay [5] and in assay [6] was Active. Also, the “concentration of maximal effect” value in assay [3] turned out to be 0.01 µM.

In the case of `COc1cc(OC)c(/C(=C/C=O)c2ccccc2)cc1O`, the result in assay [1], in assay [2], in assay [4], in assay [5] and in assay [6] was Active. Also, in assay [3], the “concentration of maximal effect” value is 0.0001 µM. The EC50 in assay [3] was determined as 6.46 nM.

Turning to `COc1cc2c(cc1O)C(c1ccccc1)=CCO2`, the outcome in assay [1], in assay [2], in assay [4] and in assay [5] was Active. Also, the “concentration of maximal effect” value in assay [3] is 0.01 µM. In addition, in assay [3], the EC50 was determined as 1700 nM.

Consider `COc1cc2oc(=O)cc(-c3ccccc3)c2cc1OC`, for which the outcome in assay [1], in assay [2], in assay [4], in assay [5] and in assay [6] was Active. In addition, the “concentration of maximal effect” value in assay [3] is 1 µM.
